Measurements gathered from unrelated publications.
Each line is one published result; the experiments were not run side by side.

Structure (SMILES)	target or system	test	system	conditions	endpoint	value
COc1cccc(-c2nc(N)nc(N)c2OCCCOc2ccccc2CCC(=O)O)c1	Mycobacterium avium	microbial growth, resazurin	–	–	MIC	5.6 µg/mL
CO/N=c1\cc2n(-c3ccc(Cl)cc3)c3ccccc3nc-2cc1Nc1ccc(Cl)cc1	Mycobacterium avium	microbial growth	–	clinical isolate	MIC	> 30 µM
CN(Cc1ccc(C2(C(F)(F)F)CC2)cc1)Cc1cccc2ccccc12	Trichophyton rubrum	microbial growth, disc diffusion	ATCC28188	0.064 µg/mL, 6 days	inhibition zone	≥ 55 mm
C[C@H](NC(=O)CO/N=c1\cc2n(-c3ccc(Cl)cc3)c3ccccc3nc-2cc1Nc1ccc(Cl)cc1)C(=O)OC(C)(C)C	Mycobacterium avium	microbial growth	–	clinical isolate	MIC	> 30 µM
NCC[C@H](O)C(=O)N[C@@H]1C[C@H](N)[C@@H](O[C@H]2O[C@H](CN)[C@@H](O)[C@H](O)[C@H]2O)[C@H](O)[C@H]1O[C@H]1O[C@H](CO)[C@@H](O)[C@H](N)[C@H]1O	Mycobacterium avium	microbial growth, resazurin	–	–	MIC	1.7 µg/mL
O=C(CO/N=c1\cc2n(-c3ccc(Cl)cc3)c3ccccc3nc-2cc1Nc1ccc(Cl)cc1)NCc1ccc2c(c1)CCO2	Mycobacterium avium	microbial growth	ATCC700898	–	MIC	1.88 µM
O=C(c1ccc(Oc2ccc(Br)cc2)c([N+](=O)[O-])c1)C(Cl)Cl	NCI-H1975	cell growth or viability, MTT	–	2.5 µM	inhibition	60.3%
O/N=c1\cc2n(-c3ccc(Cl)cc3)c3ccccc3nc-2cc1Nc1ccc(Cl)cc1	Mycobacterium avium	microbial growth	ATCC700898	–	MIC	1.88 µM
O=C(c1ccc(Oc2ccc(-c3ccccc3)cc2)c([N+](=O)[O-])c1)C(Cl)Cl	NCI-H1975	cell growth or viability, MTT	–	2.5 µM	inhibition	85.2%
C=CC(=O)NC1CCN(c2ncc3ncnc(Nc4ccc(Oc5ccc6c(c5)ncn6C)c(C)c4)c3n2)CC1	HCC1428	cell growth or viability	–	–	EC50	7.04 µM
O=C(c1ccc(Oc2cccc(-c3ccccc3)c2)c([N+](=O)[O-])c1)C(Cl)Cl	NCI-H1975	cell growth or viability, MTT	–	2.5 µM	inhibition	98.1%
O=C(CO/N=c1\cc2n(-c3ccc(Cl)cc3)c3ccccc3nc-2cc1Nc1ccc(Cl)cc1)NCc1ccc(C(F)(F)F)cc1	Mycobacterium avium	microbial growth	–	clinical isolate	MIC	> 30 µM
O=C(c1ccc(Oc2ccc3c(c2)OCO3)c([N+](=O)[O-])c1)C(Cl)Cl	NCI-H1975	cell growth or viability, MTT	–	2.5 µM	inhibition	97.3%
CCOC(=O)CNC(=O)CO/N=c1\cc2n(-c3ccc(Cl)cc3)c3ccccc3nc-2cc1Nc1ccc(Cl)cc1	Mycobacterium avium	microbial growth	ATCC700898	–	MIC	1.88 µM
COc1cccc2c1C(=O)c1c(O)c3c(c(O)c1C2=O)C[C@@](O)(C(=O)CO)C[C@@H]3O[C@H]1C[C@H](N)[C@H](O)[C@H](C)O1	NCI-H1975	cell growth or viability, MTT	–	72 h	IC50	0.34 µM
Nc1nc(N)c(OCCCOc2ccccc2CCC(=O)O)c(-c2ccncc2)n1	Mycobacterium avium	microbial growth, resazurin	–	–	MIC	0.6 µg/mL
N#Cc1ccc(Oc2ccc(C(=O)C(Cl)Cl)cc2[N+](=O)[O-])cc1	NCI-H1975	cell growth or viability, MTT	–	2.5 µM	inhibition	96.8%
CN(Cc1ccc(C(C)(C)C)cc1)Cc1cccc2ccccc12	Trichophyton rubrum	microbial growth, disc diffusion	ATCC28188	0.512 µg/mL, 6 days	inhibition zone	≥ 55 mm
